According to ChEMBL document CHEMBL1122688, “Antimycotic azoles. 7. Synthesis and antifungal properties of a series of novel triazol-3-ones” (1984):

Key:
[1] = In vivo activity against microsporosis guinea pig, measured as the ratio of animals cured/animals infected (C/I) at dose 10 mg/kg; 1/2; assay type: functional
[2] = In vivo activity against vaginal candidoses in rats, measured as the ratio of animals cured/animals infected (C/I) at dose 2.5 mg/kg; 0/2; assay type: functional
Microsporum canis = assay: In vitro antifungal activity against Microsporum canis; assay type: functional
Summary of the method: (§1)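 Fungal growth-inhibition screen (Godefroi method) against dermatophytes, yeasts, moulds and other fungi. The value is the lowest concentration (µg/mL) giving total inhibition of growth, tested up to 100 µg/mL.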

[3] = In vivo activity against microsporosis guinea pig, measured as the ratio of animals cured/animals infected (C/I) at dose 2.5 mg/kg; 0/2; assay type: functional
Saprolegnia = assay: In vitro antifungal activity against Saprolegnia sp; assay type: functional; summary of the method: as §1
[4] = In vivo activity against microsporosis guinea pig, measured as the ratio of animals cured/animals infected (C/I) at dose 10 mg/kg; C/I = 2/4; assay type: functional
Candida tropicalis = assay: In vitro antifungal activity against Candida tropicalis; assay type: functional; summary of the method: as §1
Trichophyton benhamiae = assay: In vitro antifungal activity against Trichophyton mentagrophytes; assay type: functional, Arthroderma benhamiae; summary of the method: as §1
Candida albicans = assay: In vitro antifungal activity against Candida albicans; assay type: functional; summary of the method: as §1
Trichophyton rubrum = assay: In vitro antifungal activity against Trichophyton rubrum; assay type: functional; summary of the method: as §1
[5] = In vivo activity against microsporosis guinea pig, measured as the ratio of animals cured/animals infected (C/I) at dose 2.5 mg/kg; C/I = 0/2; assay type: functional
[6] = In vivo activity against vaginal candidoses in rats, measured as the ratio of animals cured/animals infected (C/I) at dose 2.5 mg/kg; C/I = 0/2; assay type: functional
Cryptococcus neoformans = assay: In vitro antifungal activity against Cryptococcus neoformans; assay type: functional; summary of the method: as §1
Aspergillus fumigatus = assay: In vitro antifungal activity against Aspergillus fumigatus; assay type: functional; summary of the method: as §1
Sporothrix schenckii = assay: In vitro antifungal activity against Sporothrix schenck ii; assay type: functional; summary of the method: as §1
[7] = In vitro antifungal activity against Mucor sp; assay type: functional; summary of the method: as §1
Phialophora verrucosa = assay: In vitro antifungal activity against Phialophora verrucosa; assay type: functional; summary of the method: as §1
[8] = In vivo activity against vaginal candidoses in rats, measured as the ratio of animals cured/animals infected (C/I) at dose 2.5 mg/kg; C/I = 1/6; assay type: functional
[9] = In vivo activity against microsporosis guinea pig, measured as the ratio of animals cured/animals infected (C/I) at dose 10 mg/kg; C/I = 5/6; assay type: functional
[10] = In vivo activity against microsporosis guinea pig, measured as the ratio of animals cured/animals infected (C/I) at dose 1.25 mg/kg; C/I = 0/6; assay type: functional
[11] = In vivo activity against microsporosis guinea pig, measured as the ratio of animals cured/animals infected (C/I) at dose 2.5 mg/kg; C/I = 1/6; assay type: functional
[12] = In vivo activity against microsporosis guinea pig, measured as the ratio of animals cured/animals infected (C/I) at dose 2.5 mg/kg; C/I = 2/6; assay type: functional
[13] = In vivo activity against vaginal candidoses in rats, measured as the ratio of animals cured/animals infected (C/I) at dose 0.63 mg/kg; C/I = 0/4; assay type: functional
[14] = In vivo activity against microsporosis guinea pig, measured as the ratio of animals cured/animals infected (C/I) at dose 10 mg/kg; C/I = 4/4; assay type: functional
Rattus norvegicus [15] = assay: In vivo activity against vaginal candidoses in rats, measured as the ratio of animals cured/animals infected (C/I) at dose 1.25 mg/kg; C/I = 3/12; assay type: functional
[16] = In vivo activity against vaginal candidoses in rats, measured as the ratio of animals cured/animals infected (C/I) at dose 10 mg/kg; C/I = 5/6; assay type: functional
[17] = In vivo activity against vaginal candidoses in rats, measured as the ratio of animals cured/animals infected (C/I) at dose 2.5 mg/kg; C/I = 4/11; assay type: functional
[18] = In vivo activity against microsporosis guinea pig, measured as the ratio of animals cured/animals infected (C/I) at dose 2.5 mg/kg; C/I = 0/8; assay type: functional
[19] = In vivo activity against microsporosis guinea pig, measured as the ratio of animals cured/animals infected (C/I) at dose 1.25 mg/kg; C/I = 0/8; assay type: functional
[20] = In vivo activity against vaginal candidoses in rats, measured as the ratio of animals cured/animals infected (C/I) at dose 0.63 mg/kg; C/I = 4/11; assay type: functional
[21] = In vivo activity against microsporosis guinea pig, measured as the ratio of animals cured/animals infected (C/I) at dose 10 mg/kg; C/I = 2/6; assay type: functional
[22] = In vivo activity against vaginal candidoses in rats, measured as the ratio of animals cured/animals infected (C/I) at dose 1.25 mg/kg; C/I = 6/6; assay type: functional
[23] = In vivo activity against vaginal candidoses in rats, measured as the ratio of animals cured/animals infected (C/I) at dose 2.5 mg/kg; C/I = 6/6; assay type: functional
[24] = In vivo activity against vaginal candidoses in rats, measured as the ratio of animals cured/animals infected (C/I) at dose 2.5 mg/kg; C/I = 29/34; assay type: functional
[25] = In vivo activity against microsporosis guinea pig, measured as the ratio of animals cured/animals infected (C/I) at dose 2.5 mg/kg; C/I = 11/12; assay type: functional
[26] = In vivo activity against vaginal candidoses in rats, measured as the ratio of animals cured/animals infected (C/I) at dose 10 mg/kg; C/I = 12/12; assay type: functional
[27] = In vivo activity against microsporosis guinea pig, measured as the ratio of animals cured/animals infected (C/I) at dose 1.25 mg/kg; C/I = 12/15; assay type: functional
[28] = In vivo activity against microsporosis guinea pig, measured as the ratio of animals cured/animals infected (C/I) at dose 10 mg/kg; C/I = 6/6; assay type: functional
Rattus norvegicus [29] = assay: In vivo activity against vaginal candidoses in rats, measured as the ratio of animals cured/animals infected (C/I) at dose 1.25 mg/kg; C/I = 13/33; assay type: functional
[30] = In vivo activity against vaginal candidoses in rats, measured as the ratio of animals cured/animals infected (C/I) at dose 0.63 mg/kg; C/I = 7/40; assay type: functional
[31] = In vivo activity against vaginal candidoses in rats, measured as the ratio of animals cured/animals infected (C/I) at dose 2.5 mg/kg; C/I = 13/15; assay type: functional
[32] = In vivo activity against microsporosis guinea pig, measured as the ratio of animals cured/animals infected (C/I) at dose 10 mg/kg; C/I = 4/8; assay type: functional
[33] = In vivo activity against microsporosis guinea pig, measured as the ratio of animals cured/animals infected (C/I) at dose 2.5 mg/kg; C/I = 3/10; assay type: functional
Rattus norvegicus [34] = assay: In vivo activity against vaginal candidoses in rats, measured as the ratio of animals cured/animals infected (C/I) at dose 1.25 mg/kg; C/I = 16/18; assay type: functional
[35] = In vivo activity against vaginal candidoses in rats, measured as the ratio of animals cured/animals infected (C/I) at dose 0.63 mg/kg; C/I = 4/12; assay type: functional
[36] = In vivo activity against vaginal candidoses in rats, measured as the ratio of animals cured/animals infected (C/I) at dose 10 mg/kg; C/I = 10/12; assay type: functional
[37] = In vivo activity against vaginal candidoses in rats, measured as the ratio of animals cured/animals infected (C/I) at dose 10 mg/kg; C/I = 4/4; assay type: functional
[38] = In vivo activity against microsporosis guinea pig, measured as the ratio of animals cured/animals infected (C/I) at dose 20 mg/kg; 30/30; assay type: functional
[39] = In vivo activity against microsporosis guinea pig, measured as the ratio of animals cured/animals infected (C/I) at dose 2.5 mg/kg;0/14; assay type: functional
[40] = In vivo activity against vaginal candidoses in rats, measured as the ratio of animals cured/animals infected (C/I) at dose 10 mg/kg; 173/181; assay type: functional
[41] = In vivo activity against vaginal candidoses in rats, measured as the ratio of animals cured/animals infected (C/I) at dose 1.25 mg/kg; 0/12; assay type: functional
[42] = In vivo activity against microsporosis guinea pig, measured as the ratio of animals cured/animals infected (C/I) at dose 10 mg/kg; 4/34; assay type: functional
[43] = In vivo activity against vaginal candidoses in rats, measured as the ratio of animals cured/animals infected (C/I) at dose 2.5 mg/kg; 2/8; assay type: functional

Row | Structure (SMILES) | Inhibition (Saprolegnia) [µg/mL] | Inhibition (Candida tropicalis) [µg/mL] | Inhibition (Trichophyton benhamiae) [µg/mL] | Inhibition (Candida albicans) [µg/mL] | Inhibition (Microsporum canis) [µg/mL] | Inhibition (Trichophyton rubrum) [µg/mL] | Inhibition (Cryptococcus neoformans) [µg/mL] | Inhibition (Aspergillus fumigatus) [µg/mL] | Inhibition (Sporothrix schenckii) [µg/mL] | Inhibition [7] [µg/mL] | Inhibition (Phialophora verrucosa) [µg/mL] | also measured
1 | C=CCn1ncn(-c2ccc(N3CCN(c4ccc(OC[C@@H]5COC(Cn6ccnc6)(c6ccc(Cl)cc6Cl)O5)cc4)CC3)cc2)c1=O (stereo partly drawn) |  |  |  |  |  |  |  |  |  |  |  | C/I ratio [1]: 1; C/I ratio [2]: 0; Lowest level of total inhibition (Microsporum canis): > 100 µg/mL; C/I ratio [3]: 0
2 | CC(C)n1ncn(-c2ccc(N3CCN(c4ccc(OC[C@@H]5COC(Cn6ccnc6)(c6ccc(Cl)cc6Cl)O5)cc4)CC3)cc2)c1=O (stereo partly drawn) | >100 | 100 | 100 | 100 | >100 | 100 | >100 | >100 | >100 | >100 | >100 | C/I ratio [4]: 0.5; C/I ratio [5]: 0; C/I ratio [6]: 0
3 | Cc1nn(C(C)C)c(=O)n1-c1ccc(N2CCN(c3ccc(OC[C@@H]4COC(Cn5ccnc5)(c5ccc(Cl)cc5Cl)O4)cc3)CC2)cc1 (stereo partly drawn) | >100 | 1 | 100 | 100 | >100 | >100 | >100 | >100 | >100 | >100 | >100 | C/I ratio [8]: 1; C/I ratio [9]: 0.833; C/I ratio [10]: 0; C/I ratio [11]: 1
4 | Cn1ncn(-c2ccc(N3CCN(c4ccc(OC[C@@H]5COC(Cn6ccnc6)(c6ccc(Cl)cc6Cl)O5)cc4)CC3)cc2)c1=O (stereo partly drawn) | 100 | 1 | 1 | >100 | >100 | 1 | 1 | 100 | >100 | >100 | >100 | C/I ratio [12]: 0.333; C/I ratio [13]: 0; C/I ratio [14]: 1; C/I ratio (Rattus norvegicus [15]): 0.25; C/I ratio [10]: 0; C/I ratio [16]: 0.833; C/I ratio [17]: 0.364
5 | Cc1nn(CC(C)C)c(=O)n1-c1ccc(N2CCN(c3ccc(OC[C@@H]4COC(Cn5cncn5)(c5ccc(Cl)cc5Cl)O4)cc3)CC2)cc1 (stereo partly drawn) | >100 | 1 | 10 | 100 | >100 | >100 | 100 | >100 | >100 | > 100 | >100 | C/I ratio [18]: 0; C/I ratio [19]: 0; C/I ratio [20]: 0.364; C/I ratio [21]: 0.333; C/I ratio [22]: 1; C/I ratio [23]: 1
6 | CCC(C)n1ncn(-c2ccc(N3CCN(c4ccc(OC[C@@H]5COC(Cn6cncn6)(c6ccc(Cl)cc6Cl)O5)cc4)CC3)cc2)c1=O (stereo partly drawn) | >100 | 100 | 10 | >100 | >100 | 10 | 100 | >100 | >100 | >100 | >100 | C/I ratio [24]: 0.853; C/I ratio [25]: 11; C/I ratio [26]: 1; C/I ratio [27]: 0.8; C/I ratio [28]: 1; C/I ratio (Rattus norvegicus [29]): 0.394; C/I ratio [30]: 0.175
7 | CCn1ncn(-c2ccc(N3CCN(c4ccc(OC[C@@H]5COC(Cn6cncn6)(c6ccc(Cl)cc6Cl)O5)cc4)CC3)cc2)c1=O (stereo partly drawn) | >100 | 1 | 1 | 100 | >100 | 1 | 10 | >100 | >100 | >100 | >100 | C/I ratio [31]: 0.867; C/I ratio [19]: 0; C/I ratio [32]: 0.5; C/I ratio [33]: 0.3; C/I ratio (Rattus norvegicus [34]): 16; C/I ratio [35]: 4; C/I ratio [36]: 0.833
8 | CCCn1ncn(-c2ccc(N3CCN(c4ccc(OC[C@@H]5COC(Cn6ccnc6)(c6ccc(Cl)cc6Cl)O5)cc4)CC3)cc2)c1=O (stereo partly drawn) | >100 | >100 | 100 | >100 | >100 | 100 | >100 | >100 | >100 | >100 | >100 | C/I ratio [37]: 1; C/I ratio [6]: 0
9 | CC(=O)N1CCN(c2ccc(OCC3COC(Cn4ccnc4)(c4ccc(Cl)cc4Cl)O3)cc2)CC1 (stereo not drawn) [KETOCONAZOLE] |  |  |  |  |  |  |  |  |  |  |  | C/I ratio [38]: 1; C/I ratio [39]: 0; C/I ratio [40]: 0.956; C/I ratio [41]: 0; C/I ratio [42]: 0.118; C/I ratio [43]: 0.25
